ERAP1 HTS inh: blocks human ERAP1 aminopeptidase activity; Q9NZ08; recombinant ERAP1, Leu-AMC fluorescence, 60 min; inhibition, % at 10.7 µM; hit rate 0.15% among 340,000; AID 652197;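 active = mean replicate inhibition of at least 30%, or all replicates individually reaching that 30% level; inactive = mean below 30% and not every replicate reaching it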
S100A4 inh HTS: blocks human S100A4 binding to myosin IIA peptide; S100A4/TAMRA-MyoIIA peptide fluorescence polarization; inhibition, % at 10.7 µM; hit rate 0.14% among 360,000; P26447;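 active = mean inhibition of at least 70% across replicates, with every replicate also reaching that level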
Target sequence (P26447 whole entry, looked up): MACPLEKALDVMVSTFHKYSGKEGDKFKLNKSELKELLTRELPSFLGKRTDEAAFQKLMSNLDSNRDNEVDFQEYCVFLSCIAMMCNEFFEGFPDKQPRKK
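Material: S100A4 monomer (human). Medium: Calcium-containing HEPES buffer, pH 7.2. Probe or stimulus: labelled myosin peptide probe, 5 nM. Compound dosing: one concentration per compound. Timing: polarization read 5 min after assay mix addition, stable 5–60 min. Benchmarks: DMSO as neutral control, TFP as positive control.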
miR-122 sensor: blocks miR-122 activity in Huh7 sensor cells; Huh7 miR-122 Renilla luciferase sensor, 48 h; neutral wells = 0, positive control = 100; activation (reporter increase), % at 12.5 µM; hit rate 0.3% among 340,000;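 active = mean replicate activation score at least 90 and every replicate individually at or above 90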;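 note: higher luciferase means less miR-122 activity so hits act as miR-122 inhibitors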
Rtt109 HAT inh: C. albicans Rtt109 histone acetyltransferase inhibition. Q5AAJ8. purified Rtt109/Vps75, ThioGlo CoA-SH fluorescence, 4 h. inhibition, % at 34.9 µM. hit rate 0.16% among 330,000;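 active = inhibition of at least 50% in every replicate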
Target sequence (Q5AAJ8 whole entry, looked up): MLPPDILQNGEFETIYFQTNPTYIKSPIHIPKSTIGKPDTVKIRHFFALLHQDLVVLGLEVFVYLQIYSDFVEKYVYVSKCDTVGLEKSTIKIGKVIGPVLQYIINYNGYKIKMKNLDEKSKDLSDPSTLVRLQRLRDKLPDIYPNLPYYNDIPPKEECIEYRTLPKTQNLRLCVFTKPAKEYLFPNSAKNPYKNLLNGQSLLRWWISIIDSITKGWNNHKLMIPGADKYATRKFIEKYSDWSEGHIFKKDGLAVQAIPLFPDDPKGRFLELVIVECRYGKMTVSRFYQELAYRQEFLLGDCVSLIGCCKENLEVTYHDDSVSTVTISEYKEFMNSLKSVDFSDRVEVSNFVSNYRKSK
AF4-AF9 inh: inhibitors of human MLL-AF4/AF9 interaction; P42568; AlphaScreen, biotin-AF4 peptide binding to FLAG-AF9; inhibition, % at 10 µM; hit rate 0.47% among 350,000; AID 651704;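 active = every replicate reaching a set inhibition limit, whatever the replicate mean, cut at about 25% in these data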
Each line names hits and unclear results; the compound was inactive in the other large screens. A selection: hits, their analogues and other compounds. The true share with any hit is near 0.86%.

COc1cc(/C=C/C(=O)O)cc(S(=O)(=O)NCc2ccco2)c1OC	none (no result: miR-122 sensor)
C[n+]1ccc(/C=C/c2cccs2)cc1	ERAP1 HTS inh 53
CCOC(=O)N1CCN(C2=C(NS(=O)(=O)c3ccc(Br)cc3)C(=O)c3ccccc3C2=O)CC1	AF4-AF9 inh 32 (no result: Rtt109 HAT inh)
Cn1ccsc1=NC(=O)c1ccc(=O)[nH]c1	ERAP1 HTS inh 33.6
CNC[C@@H]1Oc2ccc(NC(=O)Nc3cccc4ccccc34)cc2C(=O)N([C@H](C)CO)C[C@@H]1C	S100A4 inh HTS 137 (no result: Rtt109 HAT inh)
CC(NC(=O)CCc1nnc(C2(c3ccc(Cl)cc3)CCC2)o1)C1CC1 (stereo unspecified)	none (no result: miR-122 sensor)
COc1ccc(NC(=O)N(C)C[C@H]2Oc3ccc(N(C)C)cc3C(=O)N([C@@H](C)CO)C[C@@H]2C)cc1	S100A4 inh HTS 103 (no result: Rtt109 HAT inh)
C[C@@H]1CN([C@@H](C)CO)C(=O)c2cccc(NC(=O)Nc3cccc4ccccc34)c2O[C@H]1CN(C)C(=O)Nc1ccccc1	S100A4 inh HTS 105 (no result: Rtt109 HAT inh)
C[C@@H]1CN([C@@H](C)CO)C(=O)c2cccc(NS(=O)(=O)c3cccs3)c2O[C@@H]1CN(C)C(=O)NC1CCCCC1	none (no result: Rtt109 HAT inh)
Cn1ccsc1=NC(=O)c1cccc(OC(F)F)c1	none
C[C@H]1CN([C@@H](C)CO)C(=O)Cc2cc(NC(=O)Nc3ccc4c(c3)OCO4)ccc2O[C@@H]1CN(C)S(C)(=O)=O	none (no result: miR-122 sensor, Rtt109 HAT inh)
CN(C)C(=O)c1cccc(-c2ccc([C@H]3[C@H](CO)N4CCCCN(CCC(F)(F)F)C[C@@H]34)cc2)c1	none (no result: Rtt109 HAT inh)
O=C(C[C@@H]1CC[C@H]2[C@@H](COC[C@H](O)CN2S(=O)(=O)c2ccccc2)O1)NCC1CCCCC1	AF4-AF9 inh 39.4 (no result: Rtt109 HAT inh)
CN(C)C(=O)C[C@H]1C=C[C@H](NC(=O)c2ccc(F)cc2)[C@H](CO)O1	none (no result: miR-122 sensor, Rtt109 HAT inh)
CCCN(CC1CC1)c1cc2c(c3c1ccn3C)C1CCC2C1 (stereo unspecified)	AF4-AF9 inh 48 (no result: Rtt109 HAT inh)
CSc1ccccc1NC(=O)Cn1c([N+](=O)[O-])cnc1C	AF4-AF9 inh 42 (no result: miR-122 sensor)
O=C(NCCCN1CCCC1=O)c1ccc(S(=O)(=O)Nc2ccccc2F)cc1	none
COc1ccc(S(=O)(=O)Nc2cccc3c2O[C@H](CN(C)CC2CC2)[C@@H](C)CN([C@@H](C)CO)C3=O)cc1	none (no result: Rtt109 HAT inh)
Cc1ccc(/C=C2\SC(=S)N(C(Cc3ccccc3)C(=O)O)C2=O)cc1 (stereo unspecified)	Rtt109 HAT inh 62 (no result: ERAP1 HTS inh, S100A4 inh HTS, AF4-AF9 inh)
COc1ccc(-c2ccc(C3[C@@H]4CN(Cc5cc(OC)cc(OC)c5)C[C@H]3N4)cc2)cc1 (stereo partly specified)	none (no result: miR-122 sensor, Rtt109 HAT inh)
O=C1CC(=O)N(Cc2ccco2)C(=O)N1	none (no result: ERAP1 HTS inh, S100A4 inh HTS, AF4-AF9 inh)
Cn1c2c(c3ccccc31)CCN1CCC[C@]21c1ccccc1	AF4-AF9 inh 25.8
COc1ccc(S(=O)(=O)Nc2ccc3c(c2)C(=O)N([C@@H](C)CO)C[C@H](C)[C@@H](CN(C)S(=O)(=O)c2ccc(F)cc2)O3)cc1	none (no result: Rtt109 HAT inh)
CC(C)[C@H]1CC[C@@H](C)C(C(=O)c2ccccc2)C1=O (stereo partly specified)	AF4-AF9 inh 58
CC1(C)CCN2CCC(C)(C)c3c(O)ccc1c32	AF4-AF9 inh 26 (no result: miR-122 sensor)
O=C(C[C@@H]1CC[C@@H]2[C@H](COC[C@@H](O)CN2S(=O)(=O)c2ccc(F)cc2)O1)NCC1CCCCC1	AF4-AF9 inh inconclusive (no result: Rtt109 HAT inh)
CO[C@H]1CN(C)C(=O)c2cc(NC(C)=O)ccc2OC[C@@H](C)N(C(=O)Cc2cccnc2)C[C@H]1C	none (no result: miR-122 sensor, Rtt109 HAT inh)
COc1ccc2c3c([nH]c2c1)[C@@H](CO)N(C(=O)C1CCC1)CC31CN(C(=O)c2ccccn2)C1	none (no result: miR-122 sensor, Rtt109 HAT inh)
CCOc1ccc2c(c1)C(NC(C)=O)C(=O)N2CCN1CCOCC1 (stereo unspecified)	AF4-AF9 inh 25
C[C@H](CO)N1C[C@H](C)[C@H](CN(C)C(=O)Nc2cccc3ccccc23)Oc2ccc(NC(=O)C3CCCCC3)cc2CC1=O	none (no result: Rtt109 HAT inh)
CCCNC(=O)N1C[C@@H](C)[C@H](OC)CN(C)C(=O)c2ccc(NC(=O)CC)cc2OC[C@H]1C	none (no result: miR-122 sensor, Rtt109 HAT inh)
Cc1noc(C)c1S(=O)(=O)Nc1ccc2c(c1)C(=O)N([C@@H](C)CO)C[C@H](C)[C@@H](CN(C)S(=O)(=O)c1ccccc1)OCCCC[C@H](C)O2	none (no result: Rtt109 HAT inh)
O=C(C[C@@H]1CC[C@H]2[C@@H](COC[C@H](O)CN2S(=O)(=O)c2ccc(F)cc2)O1)NCC1CCCCC1	AF4-AF9 inh 36.1 (no result: Rtt109 HAT inh)
CO[C@@H]1CN(C)C(=O)c2ccc(NC(=O)C3CCC3)cc2OC[C@@H](C)N(C(=O)CN(C)C)C[C@H]1C	none (no result: miR-122 sensor, Rtt109 HAT inh)
C[C@@H]1CN([C@@H](C)CO)C(=O)c2cc(C#CCN(C)C)cnc2O[C@@H]1CN(C)C(=O)Nc1cccc(F)c1	none (no result: Rtt109 HAT inh)
COc1ccc(NC(C)C(=O)Nc2cc(C(F)(F)F)ccc2N2CCOCC2)c(OC)c1 (stereo unspecified)	AF4-AF9 inh 26
C[C@H](NC(=O)[C@H]1[C@H](CO)[C@H]2Cn3c(ccc(C4=CCCC4)c3=O)[C@@H]1N2C(=O)C1CC1)c1ccccc1	none (no result: miR-122 sensor, Rtt109 HAT inh)
CCC(=O)N1CC2(C1)[C@H](c1ccccc1)[C@@H](CO)N2Cc1ccccc1OC	none (no result: miR-122 sensor, Rtt109 HAT inh)
N#CCc1nc2n(n1)Cc1ccccc1-2	Rtt109 HAT inh 72.7 (no result: ERAP1 HTS inh, S100A4 inh HTS, AF4-AF9 inh)
